Active and inactive are the calls of the source. The rule behind the calls is not given here.
Tests used:
[1] = system: Plasmodium berghei; test: Antimalarial activity against liver stage form of luciferase transfected Plasmodium berghei sporozoites infected in mouse assessed as protection against parasitemia at 100 mg/kg administered via oral gavage 1 hr post infection measured at 44 hrs by bioluminescence method; type: functional, organism-based
Summary of the method: (§1)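 Mice infected with luciferase-expressing P. berghei sporozoites, five per group. A single dose in PEG 400 was given orally by gavage (25, 50, 100 mg/kg) or subcutaneously (50 mg/kg) 1 h after infection. Infected untreated controls and a primaquine drug control were included. Whole-animal imaging was done 5 min after ip D-luciferin (100 mg/kg) under isoflurane, at 44 h and days 6, 9 and 13. Survival/cure followed to day 30.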

[2] = system: Plasmodium berghei; test: Antimalarial activity against liver stage form of luciferase transfected Plasmodium berghei sporozoites infected in mouse assessed as inhibition of parasitemia at 25 mg/kg administered via oral gavage 1 hr post infection measured on day 9 by bioluminescence method relative to control; type: functional
[3] = system: Plasmodium berghei; test: Antimalarial activity against liver stage form of luciferase transfected Plasmodium berghei sporozoites infected in mouse assessed as protection against parasitemia at 25 to 50 mg/kg administered via oral gavage 1 hr post infection measured on day 30 by bioluminescence method; type: functional, organism-based; summary of the method: as §1
[4] = system: Plasmodium berghei; test: Antimalarial activity against liver stage form of luciferase transfected Plasmodium berghei sporozoites infected in mouse assessed as protection against parasitemia at 100 mg/kg administered via oral gavage 1 hr post infection measured on day 6 to 13 by bioluminescence method; type: functional, organism-based; summary of the method: as §1
[5] = system: Plasmodium berghei; test: Antimalarial activity against liver stage form of luciferase transfected Plasmodium berghei sporozoites infected in mouse assessed as inhibition of parasitemia at 50 mg/kg, sc administered 1 hr post infection measured on day 9 by bioluminescence method relative to control; type: functional
[6] = system: Plasmodium falciparum; test: Antimalarial activity against mefloquine/chloroquine/atovaquone/pyrimethamine-resistant Plasmodium falciparum TM90-C2B infected in human type A-positive erythrocytes after 48 hrs by [3H]-hypoxanthine incorporation assay; type: functional, cell-based
Summary of the method: (§2)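 Compound from 10.0 mM DMSO stock, diluted ≥1:400, then 11 concentrations in duplicate. Incubated at 37 °C under 90% N2/5% O2/5% CO2 for 48 h, then 3H-hypoxanthine added for 24 h more. CPM counted; EC50 by nonlinear regression.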

[7] = system: Plasmodium falciparum; test: Antimalarial activity against pyrimethamine/chloroquine-resistant Plasmodium falciparum W2 infected in human type A-positive erythrocytes after 48 hrs by [3H]-hypoxanthine incorporation assay; type: functional, cell-based; summary of the method: as §2
[8] = system: Plasmodium berghei; test: Antimalarial activity against Plasmodium berghei infected in human HepG2 cells after 44 hrs by luciferase assay; type: functional, cell-based; details: HepG2, 44 h
Summary of the method: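 HepG2 cells, 75000 per well, in DMEM with 10% FBS at 37 °C, 5% CO2. 5000 Pb luciferase sporozoites from dissected mosquito salivary glands added per well for 3 h, then washed three times with PBS. Serially diluted compound added in triplicate, 44 h at 37 °C. Cells lysed, luciferase substrate added, luminescence read.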

[9] = system: Plasmodium berghei; test: Antimalarial activity against liver stage form of luciferase transfected Plasmodium berghei sporozoites infected in mouse assessed as protection against parasitemia at 50 mg/kg, sc administered 1 hr post infection measured on day 30 by bioluminescence method; type: functional, organism-based; summary of the method: as §1
[10] = system: Plasmodium berghei; test: Antimalarial activity against liver stage form of luciferase transfected Plasmodium berghei sporozoites infected in mouse assessed as protection against parasitemia at 100 mg/kg administered via oral gavage 1 hr post infection measured on day 30 by bioluminescence method; type: functional, organism-based; summary of the method: as §1
[11] = system: Plasmodium berghei; test: Antimalarial activity against liver stage form of luciferase transfected Plasmodium berghei sporozoites infected in mouse assessed as protection against parasitemia at 25 to 100 mg/kg administered via oral gavage 1 hr post infection measured on day 6 to 13 by bioluminescence method; type: functional, organism-based; summary of the method: as §1
[12] = system: Plasmodium berghei; test: Antimalarial activity against liver stage form of luciferase transfected Plasmodium berghei sporozoites infected in mouse assessed as inhibition of parasitemia at 50 mg/kg administered via oral gavage 1 hr post infection measured on day 9 by bioluminescence method relative to control; type: functional
[13] = system: Plasmodium berghei; test: Antimalarial activity against liver stage form of luciferase transfected Plasmodium berghei sporozoites infected in mouse assessed as protection against parasitemia at 25 to 100 mg/kg administered via oral gavage 1 hr post infection measured at 44 hrs by bioluminescence method; type: functional, organism-based; summary of the method: as §1
[14] = system: Plasmodium berghei; test: Antimalarial activity against liver stage form of luciferase transfected Plasmodium berghei sporozoites infected in mouse assessed as inhibition of parasitemia at 100 mg/kg administered via oral gavage 1 hr post infection measured on day 9 by bioluminescence method relative to control; type: functional
[15] = Aqueous solubility of compound at pH 6.5; type: physicochemical
[16] = system: Plasmodium berghei; test: Antimalarial activity against liver stage form of luciferase transfected Plasmodium berghei sporozoites infected in mouse assessed as protection against parasitemia at 50 mg/kg, sc administered 1 hr post infection measured on day 6 to 13 by bioluminescence method; type: functional, organism-based; summary of the method: as §1
[17] = system: Plasmodium berghei; test: Antimalarial activity against liver stage form of luciferase transfected Plasmodium berghei sporozoites infected in mouse assessed as protection against parasitemia at 50 mg/kg, sc administered 1 hr post infection measured at 44 hrs by bioluminescence method; type: functional, organism-based; summary of the method: as §1

| Structure (SMILES) | Activity [1] | inhibition in vivo at 25 mg/kg [2] [%] | Activity [3] | Activity [4] | inhibition in vivo at 50 mg/kg [5] [%] | EC50 [6] [µM] | EC50 [7] [µM] | EC50 [8] [µM] | Activity [9] | Activity [10] | Activity [11] | inhibition in vivo at 50 mg/kg [12] [%] | Activity [13] | inhibition in vivo at 100 mg/kg [14] [%] | solubility [15] [µM] | Activity [16] | Activity [17] |
| --- | --- | --- | --- | --- | --- | --- | --- | --- | --- | --- | --- | --- | --- | --- | --- | --- | --- |
| COC(=O)c1c[nH]c2cc(CN3CCN(Cc4ccc(OC)cc4)CC3)ccc2c1=O | Active | 49.1 | Active | Active | 20.1 | 0.8 | 0.0025 | 0.083 | inactive | – | – | – | – | – | – | – | – |
| COC(=O)c1c[nH]c2cc(CN3CCN(c4ccccc4)CC3)ccc2c1=O | – | 65.3 | – | – | > 99 | 0.48 | 0.0013 | 0.0047 | – | Active | Active | 85.1 | Active | > 99 | ≥ 80 | Active | Active |
